Test results reported in publication PMC2151581 (The Journal of General Physiology, 2006).
Ends that are not written are not given here.

Legend:
[1] = biological target: Drosophila Slowpoke calcium-dependent potassium channel (dSlo) (Drosophila melanogaster, UniProt Q03720); assay: Inside-out patch recording of dSlo current with peptide on the cytoplasmic side; format: cell-based
How it was run: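 Inside-out patches came from CHO cells transfected with dSlo, in symmetrical 150 mM KCl, 0.5 mM HEDTA, 1 mM Mg²⁺, 10 mM HEPES pH 7.2, with 7 μM free Ca²⁺, at room temperature. Peptide was dissolved in the bath (cytoplasmic side). Patches were stepped from −80 to +140 mV; the mean current over the last 10 ms was normalized to the same patch before peptide. A Hill equation fit across concentrations gave IC50.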

BK channels = conditions: wild type and calcium bowl mutant channels; ref Zakharov et al., 2005; cited from earlier work
dSlo = assay: Coimmunoprecipitation of Slobs with dSlo from CHO cell lysates, Western blot; format: binding, Drosophila; conditions: cotransfected CHO cells, anti-Slob immunoprecipitation
How it was run: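 Slobs were cotransfected with the channel into CHO cells (Ham's F-12, 10% FBS, penicillin/streptomycin) using Lipofectamine 2000. Lysis was 1 d later in Tris-HCl pH 7.5/NaCl/KCl/NaF/1% CHAPS buffer with DTT and protease inhibitors. The 16,000 g supernatant was incubated with anti-Slob for 2 h at 4°C, then protein A/G agarose overnight at 4°C, with four PBS washes. SDS-PAGE, nitrocellulose, anti-dSlo 1 h at RT, HRP anti-rabbit, ECL. Controls were blank vector and nontransfected cells.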

[2] = test system: dSloD5N5 (calcium bowl mutant of dSlo); format: cell-based, Drosophila
How it was run: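 CHO cells were cotransfected 1:1 (molar) with dSloD5N5 and Slob57 or truncation mutants using Lipofectamine 2000. Whole-cell recording was done 1 d later at room temperature with 2–4 MΩ pipettes, in symmetrical 150 mM KCl, 0.5 mM HEDTA, 2 mM MgCl₂, 10 mM HEPES pH 7.2, with 110 or 300 μM free Ca²⁺ in the pipette. Holding was −80 mV, then −120 mV afterward. 350-ms pulses were used for inactivation; 100-ms pulses gave G–V from peak tail currents and V1/2. Mean ± SEM, ANOVA/Bonferroni.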

Sequence of Drosophila Slowpoke calcium-dependent potassium channel (dSlo) (Q03720 whole entry): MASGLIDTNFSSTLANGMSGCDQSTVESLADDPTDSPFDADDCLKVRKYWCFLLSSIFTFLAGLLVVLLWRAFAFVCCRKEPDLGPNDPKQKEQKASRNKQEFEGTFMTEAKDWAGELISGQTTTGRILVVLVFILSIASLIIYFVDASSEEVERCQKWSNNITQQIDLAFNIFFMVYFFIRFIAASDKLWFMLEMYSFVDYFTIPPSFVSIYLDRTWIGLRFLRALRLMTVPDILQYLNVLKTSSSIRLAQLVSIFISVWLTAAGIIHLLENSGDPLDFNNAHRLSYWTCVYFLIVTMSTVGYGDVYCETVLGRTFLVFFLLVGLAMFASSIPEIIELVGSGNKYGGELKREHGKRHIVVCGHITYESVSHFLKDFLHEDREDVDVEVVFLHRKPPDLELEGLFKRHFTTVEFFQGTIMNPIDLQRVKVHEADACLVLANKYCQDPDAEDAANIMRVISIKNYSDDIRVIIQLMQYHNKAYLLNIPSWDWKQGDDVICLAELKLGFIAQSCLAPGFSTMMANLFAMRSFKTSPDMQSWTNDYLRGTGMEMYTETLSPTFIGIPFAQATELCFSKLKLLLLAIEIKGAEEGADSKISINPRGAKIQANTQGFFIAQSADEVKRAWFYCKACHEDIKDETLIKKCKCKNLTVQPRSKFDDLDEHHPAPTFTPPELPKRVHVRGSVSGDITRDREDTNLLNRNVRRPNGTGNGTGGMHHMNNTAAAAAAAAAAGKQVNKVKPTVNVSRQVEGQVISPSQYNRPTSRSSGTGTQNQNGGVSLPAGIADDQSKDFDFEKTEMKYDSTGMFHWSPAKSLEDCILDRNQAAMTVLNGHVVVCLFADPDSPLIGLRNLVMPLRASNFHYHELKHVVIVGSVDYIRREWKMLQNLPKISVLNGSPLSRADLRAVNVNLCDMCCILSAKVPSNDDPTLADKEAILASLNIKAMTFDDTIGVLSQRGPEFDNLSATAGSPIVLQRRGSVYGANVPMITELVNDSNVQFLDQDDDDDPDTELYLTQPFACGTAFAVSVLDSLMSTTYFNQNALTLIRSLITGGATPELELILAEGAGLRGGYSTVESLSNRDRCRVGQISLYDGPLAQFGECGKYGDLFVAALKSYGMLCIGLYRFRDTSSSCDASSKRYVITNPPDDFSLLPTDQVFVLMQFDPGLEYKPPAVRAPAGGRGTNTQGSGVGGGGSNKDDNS

Which IC50 [1] does the source give for MFKFNK [MFKFNK] here?
The IC50 was 31 µM.

What about the Kd [1] of the same molecule?
The Kd was 162 µM.

With CC(=O)c1c(O)c(C)c(O)c(Cc2c(O)c3c(c(C(=O)/C=C/c4ccccc4)c2O)OC(C)(C)C=C3)c1O [mallotoxin] as the molecule, how does the “Ca2+ dependence of the modulation of BK channels” value (BK channels) read?
The value was “independent of Ca^2+ binding”.

B1: Slob57ΔN5: amino-terminal five residue–truncated Slob57 (deletion of residues 2–6) (protein)
chain: MAAQQQRIDNRNSAVTGHDPFVRPPVPEKKVRNIMKKLHKANGLKRSNSAIEFDVSALTAANRRQIYSSNRSASSEQDNSDLSEHSEKSPLVSARLDNLARLFFSKSMPAETGSRDTIDSVLTTRPNIKYQYSALDSGNGIVERSPRERAQREKALNATQEWIQGANGRYEVIAHLDEIGSRHGKNWFLVTDASVRTDRLQTLLPLPPDCVAFEDLPPNECAREILMELLGSLHHPYIYPVLDLGFLRNSSYNYACLVTPFNSRGSLKDLIYKAQWNEPWARKYTRKPNGLPVSQVQRLGRQILEALLFLKERGFPLHGHLHSGNVILQNGAARLSGLENGLLGLSSRINAVMWSRSVTEIENVDIVCFGHLLYEMCTGQELTTPKPSMRVLEMELQHYPQIGQTRKQILEILGLIFEPPSGVCPSVEDLVLCDLFRSIDLRELRGPCFSTIKPSLSRSTLNLLQAVKKRQCASLGHSLSEANSPCTPPSTPHDRRTGVLPAPYEVFRMY
Which “binding to dSlo (coimmunoprecipitation)” value (dSlo) does the source give for B1 here?
Its value is “still bind to dSlo”.

B2: Slob57ΔN15: amino-terminal 15 residue–truncated Slob57 (deletion of residues 2–16) (protein)
chain: MNSAVTGHDPFVRPPVPEKKVRNIMKKLHKANGLKRSNSAIEFDVSALTAANRRQIYSSNRSASSEQDNSDLSEHSEKSPLVSARLDNLARLFFSKSMPAETGSRDTIDSVLTTRPNIKYQYSALDSGNGIVERSPRERAQREKALNATQEWIQGANGRYEVIAHLDEIGSRHGKNWFLVTDASVRTDRLQTLLPLPPDCVAFEDLPPNECAREILMELLGSLHHPYIYPVLDLGFLRNSSYNYACLVTPFNSRGSLKDLIYKAQWNEPWARKYTRKPNGLPVSQVQRLGRQILEALLFLKERGFPLHGHLHSGNVILQNGAARLSGLENGLLGLSSRINAVMWSRSVTEIENVDIVCFGHLLYEMCTGQELTTPKPSMRVLEMELQHYPQIGQTRKQILEILGLIFEPPSGVCPSVEDLVLCDLFRSIDLRELRGPCFSTIKPSLSRSTLNLLQAVKKRQCASLGHSLSEANSPCTPPSTPHDRRTGVLPAPYEVFRMY
With B2 as the molecule, how does the “binding to dSlo (coimmunoprecipitation)” value (dSlo) read?
Its value is “still bind to dSlo”.

B3: Slob57: ion channel auxiliary protein that binds to and modulates the Drosophila Slowpoke channel (dSlo) (protein)
chain: MFKFNKAAQQQRIDNRNSAVTGHDPFVRPPVPEKKVRNIMKKLHKANGLKRSNSAIEFDVSALTAANRRQIYSSNRSASSEQDNSDLSEHSEKSPLVSARLDNLARLFFSKSMPAETGSRDTIDSVLTTRPNIKYQYSALDSGNGIVERSPRERAQREKALNATQEWIQGANGRYEVIAHLDEIGSRHGKNWFLVTDASVRTDRLQTLLPLPPDCVAFEDLPPNECAREILMELLGSLHHPYIYPVLDLGFLRNSSYNYACLVTPFNSRGSLKDLIYKAQWNEPWARKYTRKPNGLPVSQVQRLGRQILEALLFLKERGFPLHGHLHSGNVILQNGAARLSGLENGLLGLSSRINAVMWSRSVTEIENVDIVCFGHLLYEMCTGQELTTPKPSMRVLEMELQHYPQIGQTRKQILEILGLIFEPPSGVCPSVEDLVLCDLFRSIDLRELRGPCFSTIKPSLSRSTLNLLQAVKKRQCASLGHSLSEANSPCTPPSTPHDRRTGVLPAPYEVFRMY
What does the source list for B3?
shift of the conductance–voltage relationship of dSloD5N5 ([2]; 100-ms test pulse, 110 μM free Ca2+): does not rightward shift; modulation of V1/2 of dSloD5N5 ([2]; 100-ms test pulse, 300 μM free Ca2+): not modulated; inactivation of dSloD5N5 ([2]; coexpression in CHO cells, whole cell, 110 μM free Ca2+, 350-ms test pulse): causes dSloD5N5 inactivation
